# Experimental data reported in PMC11476771 (BMC Nephrology, 2024).
# Like-named read-outs stand apart in the source and are kept apart here.
# How the values were obtained:
# [1] = type: in vivo, human
# Procedure, shortened: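 Open-label, parallel-group, single 3.0 mcg/kg IV dose by check-in weight in NDD subjects stratified by MDRD eGFR, and in matched healthy controls. Plasma sampled predose to 72 h; urine collected in intervals to 72 h. LC-MS/MS (LLOQ 0.1 ng/mL plasma, 1.0 ng/mL urine); noncompartmental parameters. ANCOVA on ln Cmax/AUCinf (covariates age, weight, BMI, sex) gave geometric mean ratios with 90% CI. CL was regressed linearly on eGFR.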
# Multiple-dose phase 2 = type: in vivo, human; conditions: for Dose proportionality of Cmax and AUC0 − 48 (power model): 0.5, 1.0, 2.5 mcg/kg, 95% CIs included 1
# Procedure, shortened: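 Randomized, double-blind, placebo-controlled dose escalation in HD subjects. Sequential cohorts of 8 (6 active, 2 placebo), randomized 3:1 within strata of urine output. IV bolus given within 15 min after each of 3 HD sessions over 1 week. Serial plasma sampled days 1–8 by LC-MS/MS (LLOQ 0.1 ng/mL). Noncompartmental parameters; RAC from day 5:day 1 AUC0−48; power-model dose proportionality.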
# Safety [2] = type: in vivo, human; conditions: single IV 3.0 mcg/kg
# Safety [3] = type: in vivo, human; conditions: HD subjects; multiple-dose PK study
# [4] = hemodialysis patients after treatment discontinued; cited from earlier work
compound,measurement,setting,value
CC(C)C[C@@H](NC(=O)[C@@H](Cc1ccccc1)NC(=O)[C@H](N)Cc1ccccc1)C(=O)N[C@H](CCCCN)C(=O)N1CCC(N)(C(=O)O)CC1 [difelikefalin],Intercept of total CL versus eGFR,"[1]; CL value = intercept + slope * eGFR, IV 3.0 mcg/kg, 95% CI 3.734794–20.470724",12.1
same,Slope of total CL versus eGFR,"[1]; CL value = intercept + slope * eGFR, IV 3.0 mcg/kg, NDD subjects with impaired or normal renal function, 95% CI 0.482284–0.718031, P < 0.0001",0.6002
same,Exposure relative to healthy subjects,"[1]; moderate renal impairment vs healthy subjects, single IV 3.0 mcg/kg",1.7 fold
same,Reduction of clearance compared with healthy subjects,"[1]; moderate renal impairment, single IV 3.0 mcg/kg",47.0%
same,Exposure relative to healthy subjects,"[1]; severe renal impairment vs healthy subjects, single IV 3.0 mcg/kg",3.3 fold
same,Reduction of clearance compared with healthy subjects,"[1]; severe renal impairment, single IV 3.0 mcg/kg",71.7%
same,Time of peak plasma concentration,"[1]; single IV 3.0 mcg/kg, first post-dose PK sample, across all treatment groups",2 to 3 min
same,Dose proportionality of Cmax and AUC0 − 48 (power model),Multiple-dose phase 2; HD subjects,slope values were all close to unity
same,Dose proportionality of Cmax and AUC0 − 48 (power model),"Multiple-dose phase 2; HD subjects, listed as IV difelikefalin",demonstrated dose proportionality
same,"Mean t1/2, range over dose groups","Multiple-dose phase 2; HD subjects, day 1, 0.5-2.5 mcg/kg",1390 to 1870 min
same,"Mean accumulation ratio (RAC), range over dose groups","Multiple-dose phase 2; HD subjects, day 5, 3 dose groups",1.0–1.2
same,Increase of half-life in HD subjects compared with normal renal function,Multiple-dose phase 2; cross-study comparison,approximately 10 fold
same,Clearance in HD subjects prior to dialysis as % of healthy subjects,"Multiple-dose phase 2; cross-study comparison, reference is 2.5 mcg/kg HD group",14%
same,Tmax,"Multiple-dose phase 2; human, in vivo, iv",5 min
same,Subjects with vomiting,Safety [2]; 3/36 subjects,8.3%
same,Subjects with dizziness,Safety [2]; 4/36 subjects,11.1%
same,Subjects with mild headache,Safety [2]; 4/36 subjects,11.1%
same,Subjects with paresthesia (mild),Safety [2]; 5/36 subjects,13.9%
same,Subjects reporting TEAEs,Safety [2]; 17/36 subjects,47.2%
same,Serious AEs,Safety [2]; all 36 subjects,none were serious AEs
same,Total number of TEAEs,Safety [2]; all 36 subjects,37
same,TEAEs considered related to study drug,"Safety [2]; all 36 subjects, number of events",17
same,TEAEs of moderate severity,"Safety [2]; number of events, most TEAEs mild",7
same,"SAEs, severe TEAEs, TEAEs leading to discontinuation, deaths",Safety [3],"no SAEs, severe TEAEs, TEAEs that led to drug discontinuations, or deaths"
same,Detectability in plasma after dialysis cycles,[4],no longer detectable in plasma after 2 dialysis cycles
same,Reduction of plasma concentration by a single dialysis cycle,[4],approximately 83%
